Assay [1] in a line: Inhibition of beta-lactamase TEM1 using nitrocefin as substrate after 30 mins by spectrophotometric analysis. In outline:
(§1)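 Substrate level differed between class A and class C enzymes. Fraction inhibited was taken as the rate with inhibitor over the rate without. IC50 was read from log[inhibitor] dose–response curves.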

A further assay concerns the target Beta-lactamase (Enterobacter cloacae, UniProt P05364). Put plainly: Inhibition of Enterobacter cloacae P99 beta-lactamase AmpC P99 using nitrocefin as substrate after 30 mins by spectrophotometric analysis. In outline: as §1
Assay [2] is described as follows: Inhibition of beta-lactamase CTX-M9a using nitrocefin as substrate after 30 mins by spectrophotometric analysis. An outline of the steps:
as §1

Assay [3] in a line: Inhibition of beta-lactamase CMY-2 using nitrocefin as substrate after 30 mins by spectrophotometric analysis. In outline: as §1
The target of assay [4] is Beta-lactamase (Enterobacter cloacae) (UniProt P05364). Put plainly: Inhibition of Enterobacter cloacae P99 beta-lactamase AmpC P99 assessed as potentiation of ceftazidime-mediated antibacterial activity at 8 ug/ml.
A short description of assay [5]: Inhibition of beta-lactamase CMY-2 expressed in Escherichia coli SYN2549 assessed as potentiation of ceftazidime-mediated antibacterial activity at 8 ug/ml.

This is an account of results in ChEMBL document CHEMBL1759993, “Synthesis and SAR of novel benzoxaboroles as a new class of β-lactamase inhibitors” (Bioorg Med Chem Lett, 2011).

The source made the active and inactive calls. The calls are words filed in the database; no cut-off is given here.

Beta-lactamase, sequence (P05364 whole entry): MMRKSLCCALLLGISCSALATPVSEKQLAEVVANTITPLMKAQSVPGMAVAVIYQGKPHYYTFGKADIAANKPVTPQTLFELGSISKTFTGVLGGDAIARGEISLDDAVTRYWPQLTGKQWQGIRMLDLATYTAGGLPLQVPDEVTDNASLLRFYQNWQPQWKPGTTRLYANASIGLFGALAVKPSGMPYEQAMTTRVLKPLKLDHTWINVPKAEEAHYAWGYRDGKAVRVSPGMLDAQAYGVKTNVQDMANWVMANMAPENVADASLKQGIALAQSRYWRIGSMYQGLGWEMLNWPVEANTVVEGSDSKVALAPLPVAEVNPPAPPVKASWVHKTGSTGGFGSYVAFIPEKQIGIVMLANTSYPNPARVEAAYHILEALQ
Beta-lactamase (Enterobacter cloacae), sequence (P05364 21-381 limits assumed): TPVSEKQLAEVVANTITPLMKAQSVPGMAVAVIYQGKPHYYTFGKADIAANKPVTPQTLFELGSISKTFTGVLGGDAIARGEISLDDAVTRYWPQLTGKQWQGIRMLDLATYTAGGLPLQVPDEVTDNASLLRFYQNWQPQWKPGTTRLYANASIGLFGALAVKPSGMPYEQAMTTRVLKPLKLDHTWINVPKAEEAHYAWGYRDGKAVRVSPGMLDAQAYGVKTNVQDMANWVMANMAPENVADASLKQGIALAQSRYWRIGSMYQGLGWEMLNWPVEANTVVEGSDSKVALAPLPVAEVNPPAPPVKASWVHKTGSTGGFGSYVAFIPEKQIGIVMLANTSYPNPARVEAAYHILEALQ

Take `CCOC(=O)c1ccc(Oc2ccc3c(c2)B(O)OC3)cc1`: the Ki – broadly, a dissociation constant, usually derived from enzyme kinetics or from competition with a known ligand – in assay [1] is 3.11 µM; on Beta-lactamase, 5.55 µM; in assay [2], above 32 µM.

Take `OCc1cccc(Oc2ccc3c(c2)B(O)OC3)c1`: the Ki in assay [1] is 1.36 µM; in assay [3], 8.43 µM; on Beta-lactamase it was 8.4 µM; in assay [2], 1.92 µM.

`O=C(c1ccccc1)c1ccc2c(c1)B(O)OC2`: the Ki in assay [1] is 10.6 µM; in assay [3], 46.9 µM; on Beta-lactamase, 28.5 µM; in assay [2] it was above 32 µM.

For the compound `Nc1cccc(Oc2ccc3c(c2)B(O)OC3)c1`, the inhibitory constant (Ki) in assay [1] was found to be 1.01 µM; in assay [3], 6.09 µM; on Beta-lactamase, 2.75 µM; in assay [2] it was 0.69 µM.

For `O=S(=O)(c1ccccc1)c1ccc2c(c1)B(O)OC2`, the inhibitory constant (Ki) in assay [1] is 11.2 µM; in assay [3], 108 µM; on Beta-lactamase, 63.2 µM; in assay [2], above 32 µM.

Take `OB1OCc2ccc(Sc3ccccc3)cc21`: the inhibition constant Ki in assay [1] is 1.76 µM; in assay [3] it was 12.7 µM; at Beta-lactamase, 9.09 µM; in assay [2], above 32 µM.

Take `OB1OCc2ccc(Oc3cccc(O)c3)cc21`: the Ki in assay [3] turned out to be 3.12 µM; in assay [2], 0.816 µM.

On to `OB1OCc2ccc(Cc3ccccc3)cc21`, for which the Ki in assay [1] is above 37 µM; in assay [3] it was 25.6 µM; on Beta-lactamase it was 19.8 µM; in assay [2], above 32 µM.

Regarding `CN(C)Cc1cccc(Oc2ccc3c(c2)B(O)OC3)c1`, affinity at Beta-lactamase was put at a Ki of 7.72 µM.

For `O=C(Nc1ccc2c(c1)B(O)OC2)c1ccccc1`, the inhibition constant (Ki) in assay [1] was above 37 µM; in assay [3], above 138 µM; on Beta-lactamase, 46.6 µM; in assay [2] it was above 32 µM.

For `OB1OCc2ccc(Oc3ccccc3)cc21`, the Ki in assay [1] is 1.02 µM; in assay [3], 1.51 µM; at Beta-lactamase, 0.71 µM; in assay [2], 1.89 µM.

As for `O=C(O)c1cnc(Oc2ccc3c(c2)B(O)OC3)nc1`, the Ki is 14.7 µM in assay [1], 0.07 µM in assay [3], 0.08 µM at Beta-lactamase and above 32 µM in assay [2].

Turning to `O=C(O)c1cnc(Oc2ccc3c(c2)B(O)OC3)cn1`, the result in assay [4] and in assay [5] was Active. Moreover, the inhibitory constant (Ki) in assay [1] is 20.4 µM; on Beta-lactamase, 0.02 µM; in assay [2] it was above 32 µM.

As for `O=C(O)c1cccc(Oc2ccc3c(c2)B(O)OC3)c1`, the affinity at Beta-lactamase corresponds to a Ki of 1.44 µM. That is a single-digit micromolar value.

For `OB1OCc2ccc(C(O)c3ccccc3)cc21` (stereo unspecified), the inhibitory constant (Ki) in assay [1] was above 37 µM; in assay [3], 8.42 µM; at Beta-lactamase, 7.28 µM; in assay [2] it was above 32 µM.

Take `O=C(O)c1ccc(Oc2ccc3c(c2)B(O)OC3)cc1`: at Beta-lactamase, the inhibition constant (Ki) amounted to 0.02 µM.

Take `OB1OCc2ccc(Nc3ccccc3)cc21`: the inhibitory constant (Ki) in assay [1] was above 37 µM; in assay [3], 13.8 µM; on Beta-lactamase it was 4.73 µM; in assay [2], above 32 µM.

Compound `Nc1ccc(Oc2ccc3c(c2)B(O)OC3)cc1` registered an inhibition constant Ki on Beta-lactamase of 8.73 µM.

In the case of `O=C(ONc1ccccc1)c1ccc2c(c1)B(O)OC2`, the Ki in assay [1] is above 37 µM; in assay [3] it was 13.8 µM; on Beta-lactamase it was 16 µM; in assay [2] it was above 32 µM.

As for `[O-][S+](c1ccccc1)c1ccc2c(c1)B(O)OC2` (stereo unspecified), the inhibition constant (Ki) was 4.87 µM in assay [1], 59.3 µM in assay [3], 58 µM at Beta-lactamase and above 32 µM in assay [2].

`CN(C)Cc1ccc(Oc2ccc3c(c2)B(O)OC3)cc1` returned a Ki on Beta-lactamase of 40.6 µM.

Turning to `COc1ccc(Oc2ccc3c(c2)B(O)OC3)cc1`, the Ki is 4.34 µM in assay [1], above 46 µM in assay [3], 6 µM on Beta-lactamase and 14.1 µM in assay [2].

Regarding `COc1cccc(Oc2ccc3c(c2)B(O)OC3)c1`, the Ki in assay [1] is 1.4 µM; in assay [3] it was 2.65 µM; at Beta-lactamase it was 1.35 µM; in assay [2], 1.1 µM.

At Beta-lactamase, `NCc1ccc(Oc2ccc3c(c2)B(O)OC3)cc1` yielded a Ki of 13.3 µM. In other words, the double-digit micromolar range.

Regarding `OB1OCc2ccc(Oc3cccc(OCc4ccccc4)c3)cc21`, the inhibition constant (Ki) turned out to be 1.08 µM in assay [1], 74.5 µM in assay [3], 2.27 µM at Beta-lactamase and 8.75 µM in assay [2].

On to `NCc1cccc(Oc2ccc3c(c2)B(O)OC3)c1`, for which affinity at Beta-lactamase was put at a Ki of 3.33 µM. That is a single-digit micromolar value.
